Values after ≈ are worked out from the molar mass of the structure shown. Active and inactive are the calls of the source. No cut-off for these calls is given here.
Tests used:
Acinetobacter baumannii [1] = assay: Synergistic antibacterial activity against Acinetobacter baumannii 2208 ATCC 19606 assessed as colistin MIC by checkerboard method; assay type: functional; conditions: ATCC 19606 = CIP 70.34 = JCM 6841 2208
HepG2 [2] = assay: Cytotoxicity against human HepG2 cells assessed as reduction in cell viability after 24 hrs in presence of 0.5% FBS by MTT assay; assay type: cell-based; conditions: HepG2, 24 h
Method in brief: (§1)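 HepG2 cells in EMEM with either 10% FBS or 0.5% FBS plus 10% Cell-Ess serum replacement. Seeded at 25,000 cells/well and incubated overnight at 37 °C, 5% CO2. Treated 24 h at 100–3 μg/mL, with matched DMSO controls. MTT added for 2 h, formazan extracted in DMSO, absorbance read at 570 nm. Run in duplicate; IC50 taken from the viability plot against the DMSO control.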

Staphylococcus aureus [3] = assay: Antibacterial activity against methicillin-resistant Staphylococcus aureus subsp. aureus Rosenbach ATCC 43300 by microbroth dilution method; assay type: functional
Method in brief: (§2)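 Broth microdilution MIC; reported value is mean of at least two runs, within two-fold experimental uncertainty.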

Acinetobacter baumannii [4] = assay: Synergistic antibacterial activity against Acinetobacter baumannii 2208 ATCC 19606 assessed as fractional inhibitory concentration in presence of colistin by checkerboard method; assay type: functional, ATCC 19606 = CIP 70.34 = JCM 6841 2208
Acinetobacter baumannii [5] = assay: Antibacterial activity against Acinetobacter baumannii 2208 ATCC 19606 by microbroth dilution method; assay type: functional; conditions: ATCC 19606 = CIP 70.34 = JCM 6841 2208
Method in brief: (§3)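 Microbroth dilution MIC; each value is the mean of at least two runs, within two-fold experimental uncertainty.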

Staphylococcus aureus [6] = assay: Antibacterial activity against Staphylococcus aureus RN4220 by microbroth dilution method; assay type: functional; method in brief: as §2
[7] = Inhibition of Acinetobacter baumannii 2208 ATCC 19606 FabI using crotonyl-CoA as substrate in presence of NADPH/NADH after 10 mins by fluorescence assay; design: species or system Acinetobacter baumannii ATCC 19606 = CIP 70.34 = JCM 6841
Method in brief: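 AbFabI, 200 nM, in 50 mM MES/100 mM NaCl with 200 μM NADH, 0.1 mg/mL BSA and 0.01% triton. Reaction started with 300 μM crotonyl-CoA. NADH fluorescence read at 340/460 nm. Compounds tested at 0.4 nM–200 μM. Initial 10-min slopes were compared with a DMSO no-compound control. At least two independent experiments, each in duplicate; two-fold uncertainty.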

Staphylococcus aureus [8] = assay: Antibacterial activity against Staphylococcus aureus RN4220 over-expressing FabI by microbroth dilution method; assay type: functional; method in brief: as §2
[9] = target: T1, Enoyl-[acyl-carrier-protein] reductase [NADPH] FabI (Staphylococcus aureus) (UniProt Q6GI75); assay: Binding affinity to Staphylococcus aureus subsp. aureus Rosenbach ATCC 43300 FabI by SPR assay
T1 sequence (whole entry): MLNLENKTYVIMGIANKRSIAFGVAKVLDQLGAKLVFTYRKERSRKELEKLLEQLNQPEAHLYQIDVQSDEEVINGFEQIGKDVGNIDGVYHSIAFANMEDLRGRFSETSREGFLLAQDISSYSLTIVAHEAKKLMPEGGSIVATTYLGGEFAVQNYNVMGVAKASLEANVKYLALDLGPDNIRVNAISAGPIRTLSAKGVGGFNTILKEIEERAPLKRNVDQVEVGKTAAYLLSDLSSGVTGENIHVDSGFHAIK

[10] = target: T2, Enoyl-[acyl-carrier-protein] reductase [NADPH] FabI (Staphylococcus aureus, UniProt Q6GI75); assay: Competitive inhibition of Staphylococcus aureus subsp. aureus Rosenbach ATCC 43300 FabI using crotonyl-CoA as substrate in presence of NADPH/NADH after 10 mins by fluorescence assay
T2 sequence (Q6GI75 whole entry): T1 sequence (whole entry)

[11] = Competitive inhibition of Acinetobacter baumannii 2208 ATCC 19606 FabI using crotonyl-CoA as substrate in presence of NADPH/NADH after 10 mins by fluorescence assay; design: species or system Acinetobacter baumannii ATCC 19606 = CIP 70.34 = JCM 6841
Escherichia coli [12] = assay: Antibacterial activity against Escherichia coli BW25113 mutant by microbroth dilution method; assay type: functional; method in brief: as §2
Staphylococcus aureus [13] = assay: Antibacterial activity against Staphylococcus aureus Newman by microbroth dilution method; assay type: functional; method in brief: as §3
HepG2 [14] = assay: Cytotoxicity against human HepG2 cells assessed as reduction in cell viability after 24 hrs in presence of 10% FBS by MTT assay; assay type: cell-based; conditions: HepG2, 24 h; method in brief: as §1
Acinetobacter baumannii [15] = assay: Synergistic antibacterial activity against Acinetobacter baumannii 2208 ATCC 19606 in presence of colistin by checkerboard method; assay type: functional; conditions: ATCC 19606 = CIP 70.34 = JCM 6841 2208
[16] = system: Acinetobacter baumannii ATCC 19606 = CIP 70.34 = JCM 6841; assay: Binding affinity to Acinetobacter baumannii 2208 ATCC 19606 FabI by SPR assay
Acinetobacter baumannii [17] = assay: Synergistic antibacterial activity against MDR Acinetobacter baumannii ATCC BAA-1605 assessed as fold reduction in colistin MIC by checkerboard method; assay type: functional
[18] = Solubility of the compound; assay type: physicochemical
Acinetobacter baumannii [19] = assay: Synergistic antibacterial activity against MDR Acinetobacter baumannii ATCC BAA-1605 assessed as fractional inhibitory concentration in presence of colistin by checkerboard method; assay type: functional
Acinetobacter baumannii [20] = assay: Synergistic antibacterial activity against Acinetobacter baumannii 2208 ATCC 19606 in presence of polymixin B by checkerboard method; assay type: functional; conditions: ATCC 19606 = CIP 70.34 = JCM 6841 2208
Acinetobacter baumannii [21] = assay: Synergistic antibacterial activity against Acinetobacter baumannii 2208 ATCC 19606 assessed as polymixin B MIC by checkerboard method; assay type: functional; conditions: ATCC 19606 = CIP 70.34 = JCM 6841 2208
Acinetobacter baumannii [22] = assay: Synergistic antibacterial activity against MDR Acinetobacter baumannii ATCC BAA-1605 assessed as colistin MIC by checkerboard method; assay type: functional
Acinetobacter baumannii [23] = assay: Synergistic antibacterial activity against Acinetobacter baumannii 2208 ATCC 19606 assessed as fractional inhibitory concentration in presence of polymixin B by checkerboard method; assay type: functional, ATCC 19606 = CIP 70.34 = JCM 6841 2208
Staphylococcus aureus [24] = assay: Selectivity ratio of MIC for Staphylococcus aureus RN4220 over-expressing FabI to MIC for Staphylococcus aureus RN4220; assay type: functional
Acinetobacter baumannii [25] = assay: Synergistic antibacterial activity against MDR Acinetobacter baumannii ATCC BAA-1605 in presence of colistin by checkerboard method; assay type: functional
Method in brief: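 Checkerboard broth dilution in tryptic soy broth. Colistin 4 to 0.03 μg/mL against analog 100 to 0.19 μg/mL, crossed. Clear wells scored. ΣFIC = C/MIC(compound) + C/MIC(partner); <0.5 synergy, 0.5–2 indifference, >2 antagonism.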

Escherichia coli [26] = assay: Antibacterial activity against Escherichia coli BW25113 harboring TolC deletion mutant by microbroth dilution method; assay type: functional; method in brief: as §2

Structure (SMILES) | MIC (Acinetobacter baumannii [1]) | IC50 (HepG2 [2]) | MIC (Staphylococcus aureus [3]) | FIC (Acinetobacter baumannii [4]) | MIC (Acinetobacter baumannii [5]) | IC50 [7] | MIC (Staphylococcus aureus [8]) | Activity [9] | Ki [10] | Ki [11] | MIC (Escherichia coli [12]) | MIC (Staphylococcus aureus [13]) | IC50 (HepG2 [14]) | MIC (Acinetobacter baumannii [15]) | Activity [16] | fold change (FC) (Acinetobacter baumannii [17]) | FIC (Acinetobacter baumannii [19]) | MIC (Acinetobacter baumannii [22]) | Selectivity ratio (Staphylococcus aureus [24]) | MIC (Acinetobacter baumannii [25]) | other results
O=C(Cc1c(F)cccc1F)N1CCC(c2ccccc2)C1 (racemic) | 0.19 µg/mL | > 200 µg/mL | > 200 µg/mL | 0.25 | > 200 µg/mL | 6.9 µM | > 200 µg/mL | Active | 0.7 µM | 3.5 µM | > 200 µg/mL | 166 µM (≈ 50 µg/mL) | 237 µg/mL | 25 µg/mL | Active | – | – | – | – | – | MIC (Staphylococcus aureus [6]): 50 µg/mL (≈ 166 µM)
O=C(Cc1ccccc1Cl)N1CCC(c2ccccn2)C1 (racemic) | 0.39 µg/mL | – | 200 µg/mL (≈ 665 µM) | 0.5 | > 200 µg/mL | 30.7 µM | 200 µg/mL (≈ 665 µM) | Active | 6.8 µM | 15.4 µM | > 200 µg/mL | 166 µM (≈ 50 µg/mL) | – | 50 µg/mL | Active | 10 | – | – | – | – | MIC (Staphylococcus aureus [6]): 100 µg/mL (≈ 332 µM)
O=C(Cc1ccccc1)N1CCC(c2ccccc2)C1 (stereo unspecified) | – | – | – | – | – | – | – | – | – | – | – | – | – | – | – | – | – | – | – | – | solubility [18]: Insoluble
O=C(Cc1ccccc1Cl)N1CCC(c2ccccc2)C1 (racemic) | 0.39 µg/mL | 55 µg/mL | – | 0.31 | > 200 µg/mL | 3.1 µM | – | Active | 4 µM | 1.6 µM | – | 41.7 µM (≈ 12.5 µg/mL) | 79 µg/mL | 12.5 µg/mL | Active | 10 | 0.25 | 0.78 µg/mL | 4 | 25 µg/mL | MIC (Acinetobacter baumannii [20]): 50 µg/mL; MIC (Acinetobacter baumannii [21]): 3.75 µg/mL; FIC (Acinetobacter baumannii [23]): 0.28
COc1ccccc1C1CCN(C(=O)Cc2ccccc2Cl)C1 (racemic) | 0.39 µg/mL | 39 µg/mL | – | 0.19 | > 200 µg/mL | 3.6 µM | 50 µg/mL (≈ 152 µM) | Active | 0.2 µM | 1.8 µM | > 200 µg/mL | 75.8 µM (≈ 25 µg/mL) | 75 µg/mL | 12.5 µg/mL | Active | 10 | 0.25 | 0.39 µg/mL | 4 | 25 µg/mL | –
O=C(Cc1ccccc1Cl)N1CCC(c2ccc3c(c2)OCO3)C1 (racemic) | 0.78 µg/mL | 46 µg/mL | 25 µg/mL (≈ 72.7 µM) | 0.28 | > 200 µg/mL | 7.8 µM | > 200 µg/mL | Active | 0.9 µM | 3.9 µM | – | 18.2 µM (≈ 6.26 µg/mL) | 64 µg/mL | 6.25 µg/mL | Active | 10 | 0.31 | 0.78 µg/mL | >4 | 12.5 µg/mL | MIC (Escherichia coli [26]): 25 µg/mL (≈ 72.7 µM)

— ChEMBL document CHEMBL4177701, “A novel series of enoyl reductase inhibitors targeting the ESKAPE pathogens, Staphylococcus aureus and Acinetobacter baumannii” (Bioorg Med Chem, 2018)
